Measurements reported in ChEMBL document CHEMBL1146069, “Photodynamic efficiency of diethylene glycol-linked glycoconjugated porphyrins in human retinoblastoma cells” (J Med Chem, 2006).

Assays:
[1] = tested on: Y79; experiment: Survival of human Y79 cells at 2 uM irradiated with 514 nM light at the fluence of 1 J/cm2 after 4 hrs; assay type: functional; details: Y79, light or radiation study, read-out: LD50 (the source's name)
Summary of the method: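 Y79 retinoblastoma cells (ATCC, suspension in COON's medium with 20% FCS) plated at 2 × 10^5 cells/mL in COON's with 2% FCS. Dye added from a 5 mg/mL DMSO stock, incubated 4 h in the dark, then cells centrifuged, washed and resuspended in fresh complete medium. Ar+ laser irradiation at 514 nm, 1 J/cm2. MTT viability read 24 h later at 570/640 nm.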

[2] = tested on: Y79; experiment: Toxicity against human Y79 cells at 2 uM after 4 hrs in dark; assay type: cell-based; details: y79, 4 h
Summary of the method: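 Y79 cells were plated at 2 × 10^5 cells/mL in COON's medium with 2% FCS. They were exposed to 2 µM dye (DMSO stock diluted in medium) for 4 h in the dark, then centrifuged, washed and resuspended in fresh complete medium with no irradiation. Survival fraction was measured by MTT at 570/640 nm.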

[3] = tested on: B16; experiment: Survival of mouse B16 cells at 2 uM irradiated with 514 nM light at the fluence of 5 J/cm2 after 4 hrs; assay type: functional; details: B16, light or radiation study, read-out: LD50 (the source's name)
Summary of the method: (§1)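 Adherent cells (human HT29 colorectal adenocarcinoma; murine B16 melanoma) seeded at 10^5 cells/mL. Dye added from a DMSO stock and incubated 4 h in DMEM with 2% FCS in the dark. Irradiation at 514 nm, 5 J/cm2, in the same dye-containing medium. Survival measured by MTT colorimetric assay.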

[4] = Partition coefficient of the compound, log P; assay type: physicochemical; details: octanol/water
[5] = tested on: HT-29; experiment: Survival of human HT29 cells at 2 uM irradiated with 514 nM light at the fluence of 5 J/cm2 after 4 hrs; assay type: functional; details: HT-29, light or radiation study, read-out: LD50 (the source's name); summary of the method: as §1
[6] = tested on: HT-29; experiment: Cellular uptake in human HT29 cells relative to unglycosylated TPP(p-DegOH)3; assay type: ADME, cell-based
[7] = tested on: Y79; experiment: Cellular uptake in human Y79 cells relative to unglycosylated TPP(p-DegOH)3; assay type: ADME, cell-based
[8] = tested on: B16; experiment: Cellular uptake in mouse B16 cells relative to unglycosylated TPP(p-DegOH)3; assay type: ADME, cell-based

Row | SMILES | CC50 [1] | Activity [2] | CC50 [3] | logP [4] | CC50 [5] | Ratio [6] | Ratio [7] | Ratio [8]
1 | OC[C@H]1O[C@@H](OCCOCCOc2ccc(-c3c4nc(c(-c5ccccc5)c5ccc([nH]5)c(-c5ccc(OCCOCCO[C@@H]6O[C@H](CO)[C@H](O)[C@@H](O)[C@H]6O)cc5)c5ccc([nH]5)c(-c5ccc(OCCOCCO[C@@H]6O[C@H](CO)[C@H](O)[C@@H](O)[C@H]6O)cc5)c5nc3C=C5)C=C4)cc2)[C@H](O)[C@H](O)[C@H]1O | 600 nM | Not Active | 680 nM | 0.23 | 250 nM | 4.4 | 3.7 | 4
2 | OC[C@H]1O[C@H](OCCOCCOc2ccc(-c3c4nc(c(-c5ccccc5)c5ccc([nH]5)c(-c5ccc(OCCOCCO[C@H]6O[C@H](CO)[C@H](O)[C@@H](O)[C@H]6O)cc5)c5ccc([nH]5)c(-c5ccc(OCCOCCO[C@H]6O[C@H](CO)[C@H](O)[C@@H](O)[C@H]6O)cc5)c5nc3C=C5)C=C4)cc2)[C@H](O)[C@H](O)[C@H]1O | 50 nM | Not Active | 100 nM | 0.5 | 820 nM | 1.8 | 2 | 
3 | OC[C@H]1O[C@H](SCCOCCOc2ccc(-c3c4nc(c(-c5ccccc5)c5ccc([nH]5)c(-c5ccc(OCCOCCS[C@H]6O[C@H](CO)[C@@H](O)[C@H](O)[C@@H]6O)cc5)c5ccc([nH]5)c(-c5ccc(OCCOCCS[C@H]6O[C@H](CO)[C@@H](O)[C@H](O)[C@@H]6O)cc5)c5nc3C=C5)C=C4)cc2)[C@@H](O)[C@@H](O)[C@@H]1O | 650 nM | Not Active | 2000 nM | 0.46 | > 2000 nM | 1.2 | 1.4 | 1.3
4 | OC[C@H]1O[C@H](OCCOCCOc2ccc(-c3c4nc(c(-c5ccccc5)c5ccc([nH]5)c(-c5ccc(OCCOCCO[C@H]6O[C@H](CO)[C@@H](O)[C@H](O)[C@@H]6O)cc5)c5ccc([nH]5)c(-c5ccc(OCCOCCO[C@H]6O[C@H](CO)[C@@H](O)[C@H](O)[C@@H]6O)cc5)c5nc3C=C5)C=C4)cc2)[C@@H](O)[C@@H](O)[C@@H]1O | 350 nM | Not Active | 430 nM | 0.02 | 350 nM | 5 | 4.9 | 6.5
5 | OC[C@H]1O[C@H](OCCOc2ccc(-c3c4nc(c(-c5ccccc5)c5ccc([nH]5)c(-c5ccc(OCCO[C@H]6O[C@H](CO)[C@@H](O)[C@@H](O)[C@@H]6O)cc5)c5ccc([nH]5)c(-c5ccc(OCCO[C@H]6O[C@H](CO)[C@@H](O)[C@H](O)[C@@H]6O)cc5)c5nc3C=C5)C=C4)cc2)[C@@H](O)[C@@H](O)[C@@H]1O | 600 nM | Not Active | 850 nM | 0.78 | 440 nM | 1.7 | 1.6 | 1.8
6 | OCCOCCOc1ccc(-c2c3nc(c(-c4ccccc4)c4ccc([nH]4)c(-c4ccc(OCCOCCO)cc4)c4ccc([nH]4)c(-c4ccc(OCCOCCO)cc4)c4nc2C=C4)C=C3)cc1 | > 2000 nM | Not Active |  | > 2 |  | 1 | 1 | 1
7 | OC[C@H]1O[C@@H](SCCOCCOc2ccc(-c3c4nc(c(-c5ccccc5)c5ccc([nH]5)c(-c5ccc(OCCOCCS[C@@H]6O[C@H](CO)[C@H](O)[C@@H](O)[C@H]6O)cc5)c5ccc([nH]5)c(-c5ccc(OCCOCCS[C@@H]6O[C@H](CO)[C@H](O)[C@@H](O)[C@H]6O)cc5)c5nc3C=C5)C=C4)cc2)[C@H](O)[C@H](O)[C@H]1O | 600 nM | Not Active | 2000 nM | -0.07 | 820 nM | 3 | 3.5 | 2.7
